The record followed here is ChEMBL document CHEMBL1153610, “Synthesis and antiprotozoal activities of dicationic bis(phenoxymethyl)benzenes, bis(phenoxymethyl)naphthalenes, and bis(benzyloxy)naphthalenes” (Eur J Med Chem, 2009).

The nature of series [1]: Selectivity index, ratio of IC50 for rat L6 cells to IC50 for chloroquine-resistant Plasmodium falciparum K1. It counts as toxicity, cell-based. To be noted: read-out: Ratio IC50.
The test system of series [2] is L6. The series can be described thus: Cytotoxicity against rat L6 cells. Format: cell-based. The procedure, abridged: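 Rat L6 myoblasts served as the cytotoxicity measure. IC50 is the average of duplicate determinations.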
Series [3] concerns Trypanosoma brucei rhodesiense. Kind of series: Antitrypanosomal activity against Trypanosoma brucei rhodesiense STIB900. Format: functional, organism-based.
Series [4] has as its system Plasmodium falciparum. The series can be described thus: Antimalarial activity against chloroquine-resistant Plasmodium falciparum K1. It counts as functional, organism-based.
Series [5] in a line: Selectivity index, ratio of IC50 for rat L6 cells to IC50 for Trypanosoma brucei rhodesiense STIB900. To be noted: read-out: Ratio IC50. It counts as toxicity, cell-based.
Series [6] deals with Trypanosoma brucei rhodesiense. Kind of series: Antitrypanosomal activity against Trypanosoma brucei rhodesiense STIB900 infected NMRI mouse assessed mean survival time at 20 mg/kg, ip dosed for 4 days. Format: functional. To be noted: route intraperitoneal.
Series [7] relates to Leishmania donovani. Kind of series: Antileishmanial activity against Leishmania donovani MHOM/SD/62/1S-CL2D amastigotes. Format: functional, organism-based. The procedure, abridged:
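IC50 taken as the average of duplicate determinations against L. donovani.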

A short description of series [8]: Selectivity index, ratio of IC50 for rat L6 cells to IC50 for Leishmania donovani MHOM/SD/62/1S-CL2D amastigotes. It counts as toxicity, cell-based. To be noted: read-out: Ratio IC50.
For series [9], the system named is Trypanosoma brucei rhodesiense. Kind of series: Antitrypanosomal activity against Trypanosoma brucei rhodesiense STIB900 infected NMRI mouse assessed as infection cure rate at 20 mg/kg, ip dosed for 4 days. Also on record: dose 20 mg/kg. It counts as functional, organism-based. The procedure, abridged: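 Mice infected with T. b. rhodesiense STIB900 were dosed intraperitoneally once daily for 4 days. Outcome was scored as cured/infected animals out of groups of four, plus mean survival days post infection for mice showing parasitemia relapse.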

Active and inactive are the calls of the source. No cut-off for these calls is given here.

By IC50 is commonly meant the concentration that gives 50% inhibition. High values mean weaker potency in that assay, low ones greater potency in that assay. With `N=C(N)c1ccc(OCc2ccc(COc3ccc(C(=N)N)cc3)cc2)cc1`, the selectivity ratio amounted to 194 in [1], 600 in series [5] and 9.4 in [8]. For the same compound, the IC50 in [2] was 12400 nM; in [3] it was 20.7 nM; in series [4] it was 64 nM; in [7] it was 1320 nM. Besides, the Survival in [6] came to 32 days. Moreover, the outcome in series [9] was inactive.
`c1ccc(COc2ccc(C3=NCCN3)cc2)c(COc2ccc(C3=NCCN3)cc2)c1`: the selectivity ratio in [1] is 10500; in series [5], 168; in series [8], 29.8. Moreover, the concentration for half-maximal inhibition (IC50) in series [2] was 109000 nM; in series [3], 647 nM; in [4], 10.4 nM; in [7], 3660 nM.
As to `N=C(N)c1ccc(-c2ccc(-c3ccc(C(=N)N)cc3)o2)cc1` [FURAMIDINE], the midpoint of inhibition in series [3], the IC50, lay at 3.2 nM.
For the compound `N=C(N)c1ccc(OCc2cc(COc3ccc(C(=N)N)cc3)c3ccccc3c2)cc1`, the selectivity ratio in series [1] was determined as 1250; in series [5] it was 212. In addition, the figures for the IC50 in series [2], in [3] and in [4] were 68800 nM, 325 nM and 55.1 nM, respectively. Further, the Survival in series [6] worked out at 12 days. For the same compound, in [9], the result was inactive.
On to `N=C(N)c1ccc(OCCCCCOc2ccc(C(=N)N)cc2)cc1` [PENTAMIDINE], for which the Survival in series [6] amounted to 42.8 days. The result in [9] was inactive.
For the compound `CC(C)NC(=N)c1ccc(OCc2ccc(COc3ccc(C(=N)NC(C)C)cc3)c3ccccc23)cc1`, the selectivity ratio is 625 in series [1], 134 in series [5] and 4.29 in [8]. Besides, the IC50 worked out at 41800 nM in series [2], 313 nM in series [3], 66.9 nM in [4] and 9730 nM in series [7].
Regarding `c1cc(OCc2ccccc2COc2cccc(C3=NCCN3)c2)cc(C2=NCCN2)c1`, the selectivity ratio was 184 in series [1], 2.75 in [5] and below 0.665 in series [8]. For the same compound, the IC50 in [2] was 66500 nM; in series [3] it was 24200 nM; in series [4], 362 nM; in [7], above 100000 nM.
For `CC(C)NC(=N)c1cccc(OCc2ccccc2COc2cccc(C(=N)NC(C)C)c2)c1`, the selectivity ratio in series [1] is above 1470; in series [5], above 126; in series [8], below 5.41. Moreover, the concentration for half-maximal inhibition (IC50) in [2] is above 162000 nM; in series [3], 1280 nM; in series [4] it was 111 nM; in [7], above 30000 nM.
On to `c1cc(OCc2ccc(COc3cccc(C4=NCCN4)c3)cc2)cc(C2=NCCN2)c1`, for which the selectivity ratio in series [1] is 175; in series [5], 13.9; in [8], below 0.099. Besides, the IC50 in [2] was 19800 nM; in [3], 1420 nM; in series [4], 113 nM; in series [7], above 200000 nM.
Take `N=C(N)c1ccc(OCc2ccc(COc3ccc(C(=N)N)cc3)c3ccccc23)cc1`: the selectivity ratio was 224 in series [1] and 121 in [5]. Also, the IC50 turned out to be 28300 nM in series [2], 234 nM in series [3] and 126 nM in [4].
Take `N=C(N)c1ccc(COc2ccc3cc(OCc4ccc(C(=N)N)cc4)ccc3c2)cc1`: the IC50 in series [2] amounted to 19300 nM; in series [3] it was 2360 nM; in series [7], 7120 nM.
On to `CC(C)NC(=N)c1ccc(OCc2ccccc2COc2ccc(C(=N)NC(C)C)cc2)cc1`, for which the selectivity ratio came to 15000 in series [1], 97 in [5] and 14 in series [8]. In addition, the IC50 in [2] is 163000 nM; in series [3], 1680 nM; in series [4], 10.9 nM; in series [7], 11700 nM.
As for `CC(C)NC(=N)c1cccc(OCc2ccc(COc3cccc(C(=N)NC(C)C)c3)cc2)c1`, the selectivity ratio in series [1] worked out at 1830; in series [5], 72.4; in series [8], 5.89. The half-inhibitory concentration (IC50) in [2] was 87000 nM; in series [3], 1200 nM; in [4] it was 47.4 nM; in series [7], 14800 nM.
